PfM18AAP inh-1: blocks P. falciparum M18 aspartyl aminopeptidase; recombinant PfM18AAP, H-Glu-NHMec fluorogenic cleavage; inhibition, % at 7.35 µM; 1.2% of 290,000 active; AID 1822;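 active = inhibition above the campaign mean inhibition over all tested compounds plus 3 SD, cut at about 28% in these data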
CTSL1 counter-1: blocks F. hepatica cathepsin L1 in PFM18AAP counter-screen; recombinant F. hepatica cathepsin L1, Z-Leu-Arg-MCA fluorescence; 0.49% of 300,000 active; AID 1906; inhibition, % at 5.96 µM;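 active = inhibition above the mean of all tested compounds plus 3 SD, set per screening campaign, cut at about 17% in these data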
IMP-1 inhibitor: blocks Pseudomonas aeruginosa IMP-1 metallo-beta-lactamase; purified IMP-1, nitrocefin hydrolysis, epi-absorbance fluorescence; 0.45% of 290,000 active; inhibition, % at 5.6 µM;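 active = inhibition above the mean plus 3 SD of all compounds in the same screening run, cut at about 4.5% in these data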
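System: purified IMP-1; amount: IMP-1 0.2 nM before substrate addition; compound: single dose, 5.6 µM; times: 25 °C, 15 min preincubation, 25 min reaction; signal: Epi-absorbance via hydrolysed-nitrocefin quenching of white-plate fluorescence, 480/530 nm, EDTA stop; benchmarks: DMSO with and without IMP-1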
VIM-2 inh: blocks Pseudomonas aeruginosa VIM-2 metallo-beta-lactamase | inhibition, % at 5.6 µM | 0.89% of 290,000 active | purified VIM-2, nitrocefin hydrolysis, epi-absorbance fluorescence;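 active = inhibition above the mean of all tested compounds plus 3 SD, cutoff set per screening run, cut at about 7.5% in these data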;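 note: red hydrolysis product quenches plate fluorescence so inhibitors raise well fluorescence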
PfM18AAP inh-2: confirmation of Plasmodium falciparum M18 aspartyl aminopeptidase inhibitors | shares compounds with PfM18AAP inh-1 | recombinant PfM18AAP, H-Glu-NHMec fluorogenic cleavage | inhibition, % at 7.35 µM | 28% of 2,400 active | AID 2170;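 active = mean inhibition over replicate wells above the hit cutoff set for the earlier primary screen, cut at about 29% in these data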
CTSL1 counter-2: Cathepsin L (human) inhibition, confirmation. shares compounds with PfM18AAP inh-1. purified cathepsin L1, Z-Leu-Arg-MCA fluorescence. inhibition, % at 5.96 µM. 2,400 tested, under 10 active;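 active = average inhibition across replicates above the hit cutoff set in the earlier primary screen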
Target sequence (P07711 whole entry, looked up): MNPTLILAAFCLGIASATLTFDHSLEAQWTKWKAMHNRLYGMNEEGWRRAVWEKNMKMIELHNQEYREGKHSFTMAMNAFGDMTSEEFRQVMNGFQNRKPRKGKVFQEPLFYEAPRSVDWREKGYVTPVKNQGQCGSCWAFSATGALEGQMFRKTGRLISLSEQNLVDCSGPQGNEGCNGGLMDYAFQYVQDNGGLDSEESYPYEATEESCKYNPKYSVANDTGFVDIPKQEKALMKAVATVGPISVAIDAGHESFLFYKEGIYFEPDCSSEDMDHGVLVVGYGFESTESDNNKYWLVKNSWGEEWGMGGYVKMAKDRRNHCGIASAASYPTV
Of the large screens only hits and unclear results are named; the others gave an inactive call (follow-up assays come after a bar, where shown). Rows were chosen to be rich in hits. Some 2.7% of all compounds tested hit in one or more screens of this group.

CN(C)c1ccc(C(=S)N2CCN(c3ccc([N+](=O)[O-])cc3)CC2)cc1	PfM18AAP inh-1 47 | PfM18AAP inh-2 inactive | CTSL1 counter-2 inactive
COc1ccc(-n2c(C(C)n3nc(C)c([N+](=O)[O-])c3C)n[nH]c2=S)cc1 (configuration not stated)	none
CCN(CC)C(=O)CSc1nc2ccc(NC(=O)CSc3nnc(N)s3)cc2s1	none
COc1cccc2cc(C(=O)N(Cc3ccccc3)CC3CCCO3)c(=O)oc12 (configuration not stated)	PfM18AAP inh-1 34.8 | PfM18AAP inh-2 inactive | CTSL1 counter-2 inactive
COc1ccc(-c2cn(Cc3ccc(C(N)=O)cc3)c(CCN)n2)cc1	none (no result: PfM18AAP inh-1, IMP-1 inhibitor, VIM-2 inh)
S=c1[nH]nc(Cn2nnc3ccccc32)n1-c1ccccc1	PfM18AAP inh-1 42 | PfM18AAP inh-2 inactive | CTSL1 counter-2 inactive
Cc1cc(/C=C2\Sc3ccccc3N2C)cc(C)[n+]1CC1CCCO1 (configuration not stated)	PfM18AAP inh-1 50 (no result: CTSL1 counter-1) | PfM18AAP inh-2 inactive | CTSL1 counter-2 inactive
CCC1(C(=O)OC)CCc2c(cc(OC)c3ccccc23)C1=O (configuration not stated)	none
CCN1CCN(C(=S)NC(C)c2ccccc2)CC1 (configuration not stated)	none
COc1ccccc1C1C2=C(N=c3s/c(=C/c4cccc(OCC(=O)O)c4)c(=O)n31)c1ccccc1CC2 (configuration not stated)	PfM18AAP inh-1 36.5 | PfM18AAP inh-2 inactive | CTSL1 counter-2 inactive
COc1ccc(/C=C(\C#N)C(=O)Nc2cc(S(=O)(=O)N3CCOCC3)ccc2N2CCCC2)cc1	PfM18AAP inh-1 40 | PfM18AAP inh-2 inactive | CTSL1 counter-2 inactive
Cc1ccc(C(=O)CSc2ccccn2)cc1	PfM18AAP inh-1 44 | PfM18AAP inh-2 inactive | CTSL1 counter-2 inactive
Oc1ccc(N2CCN(c3nnnn3-c3ccccc3)CC2)cc1	PfM18AAP inh-1 32 | PfM18AAP inh-2 inactive | CTSL1 counter-2 inactive
COCCCNC(=S)NNC(=S)Nc1ccc(F)cc1F	PfM18AAP inh-1 32.4 | PfM18AAP inh-2 inactive | CTSL1 counter-2 inactive
O=C(NNc1cccc(Cl)n1)Nc1ccc(F)cc1	PfM18AAP inh-1 52.3 | PfM18AAP inh-2 43.9 | CTSL1 counter-2 inactive
CCN(CC)S(=O)(=O)c1ccc(C(=O)NCc2ccc(C)cc2)cc1	none
NNc1nc(-c2ccccc2)nc2sc3c(c12)CCCC3	PfM18AAP inh-1 32 | PfM18AAP inh-2 inactive | CTSL1 counter-2 inactive
O=C1CCCCCCC1Sc1ccccc1[N+](=O)[O-] (configuration not stated)	PfM18AAP inh-1 38.1 | PfM18AAP inh-2 inactive | CTSL1 counter-2 inactive
COc1ccc2c(c1O)C(=O)c1ccccc1C2=O	none
COc1ccc(-n2cnnc2SCC(=O)c2cc(C)n(Cc3cccs3)c2C)cc1	none
O=[N+]([O-])c1ccc(N/N=C/c2ccc[nH]2)cc1	PfM18AAP inh-1 34.7 | PfM18AAP inh-2 inactive | CTSL1 counter-2 inactive
O=C1C2C3C=CC(C2C(=O)N1CCCO)C1C2C(=O)N(CCCO)C(=O)C2C31 (configuration not stated)	none
O=C1/C(=C/c2cccc(Br)c2)SC(=S)N1/N=C/c1cc([N+](=O)[O-])ccc1O	none
O=C(Nc1nc2ccccc2s1)C1=NN(c2ccccc2)C(=O)CC1	none
COc1ccccc1-c1nnc2n1N=C(C)CS2	none
C/C(=N\Nc1nc(C)cc(-c2ccccc2)n1)c1ccc(C)o1	PfM18AAP inh-1 52 | PfM18AAP inh-2 inactive | CTSL1 counter-2 inactive
O=C(NC(=S)Nn1cnnc1)c1ccc(F)cc1Cl	PfM18AAP inh-1 78 | PfM18AAP inh-2 55 | CTSL1 counter-2 inactive
O=C(NCc1ccncc1)C12CC3CC(CC(C3)C1)C2	none
Cc1cccc(OCC(=O)NCCCNC(=O)c2ccc(C)nc2)c1	none
COc1cc(/C=N/Nc2ccccc2C(F)(F)F)ccc1O	PfM18AAP inh-1 39 | PfM18AAP inh-2 inactive | CTSL1 counter-2 inactive
Cc1cc(C)c2nc(NNC(=O)c3ccc(S(=O)(=O)N4CCCCC4)cc3)sc2c1	PfM18AAP inh-1 36 | PfM18AAP inh-2 inactive | CTSL1 counter-2 inactive
COC(=O)c1c(NC(=O)c2ccoc2C)sc(C)c1C	none
O=C(NNc1cccc(Cl)n1)Nc1ccccc1F	PfM18AAP inh-1 52.6 | PfM18AAP inh-2 40.6 | CTSL1 counter-2 inactive
COc1cccc(C(=O)NC(=S)Nn2cnnc2)c1OC	PfM18AAP inh-1 73 | PfM18AAP inh-2 60 | CTSL1 counter-2 inactive
COc1cc(O)c(NC(C)=O)c2nonc12	PfM18AAP inh-1 33.0 | PfM18AAP inh-2 inactive | CTSL1 counter-2 inactive

Assay outcomes: PubChem BioAssay, The Scripps Research Institute Molecular Screening Center
